According to ChEMBL document CHEMBL2062406, “Fluorocyclopentenyl-cytosine with broad spectrum and potent antitumor activity” (J Med Chem, 2012):
Each block holds one molecule with its values, some of them ahead of it. Activity calls are given as the source filed them. No cut-off for these calls is given here.

Assays:
HCT-116 [1] = assay: Antitumor activity against human HCT116 cells by SRB method; format: functional, cell-based
SK-MEL-28 [2] = assay: Antitumor activity against human SK-MEL-28 cells by SRB method; format: functional, cell-based
PC-3 [3] = assay: Antitumor activity against human PC3 cells by SRB method; format: functional, cell-based
MDA-MB-231 [4] = assay: Antitumor activity against human MDA-MB-231 cells by SRB method; format: functional, cell-based
PANC-1 [5] = assay: Antitumor activity against human PANC1 cells by SRB method; format: functional, cell-based
OVCAR-3 [6] = assay: Antitumor activity against human OVCAR3 cells by SRB method; format: functional, cell-based
HepG2 [7] = assay: Antitumor activity against human HepG2 cells by SRB method; format: functional, cell-based
LNCaP [8] = assay: Antitumor activity against human LNCAP cells by SRB method; format: functional, cell-based
HT-29 [9] = assay: Antitumor activity against human HT-29 cells by SRB method; format: functional, cell-based
U-251 [10] = assay: Antitumor activity against human U251 cells by SRB method; format: functional, cell-based
A549 [11] = assay: Antitumor activity against human A549 cells by SRB method; format: functional, cell-based
UMRC2 [12] = assay: (§1) Antitumor activity against human UMRC2 cells by SRB method; format: functional, cell-based
K562 [13] = assay: Antitumor activity against human K562 cells by SRB method; format: functional, cell-based
MKN-45 [14] = assay: Antitumor activity against human MKN45 cells by SRB method; format: functional, cell-based
MCF7 [15] = assay: Antitumor activity against human MCF7 cells by SRB method; format: functional, cell-based
HeLa [16] = assay: Antitumor activity against human HeLa cells by SRB method; format: functional, cell-based
NCI-H226 [17] = assay: Antitumor activity against human NCI-H226 cells by SRB method; format: functional, cell-based
A549 [18] = assay: Antitumor activity against human A549 cells xenografted in nu/nu mouse assessed as inhibition of tumor volume at 10 mg/kg, ip administered three times a week for 3 weeks; format: functional; conditions: 504 h, route intraperitoneal
How it was run: (§2)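 Male nu/nu mice received 3 × 10⁶ A549 cells subcutaneously in the right flank. Dosing began at about 100 mm³ tumor volume: 3 or 10 mg/kg intraperitoneally, three times a week for three weeks. Tumor volume was measured by caliper every 2−3 days. Percent inhibition of tumor volume was calculated against a vehicle-treated control group.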

PANC-1 [19] = assay: Antitumor activity against human PANC1 cells at 1 uM by SRB method; format: functional, cell-based
K562 [20] = assay: Antitumor activity against human K562 cells at 1 uM by SRB method; format: functional, cell-based
A549 [21] = assay: Antitumor activity against human A549 cells xenografted in ip dosed nu/nu mouse assessed as tumor growth inhibition administered three times a week for 3 weeks; format: functional, organism-based; how it was run: as §2
HT-29 [22] = assay: Antitumor activity against human HT-29 cells at 1 uM by SRB method; format: functional, cell-based
HCT-116 [23] = assay: Antitumor activity against human HCT116 cells at 1 uM by SRB method; format: functional, cell-based
A549 [24] = assay: Antitumor activity against human A549 cells at 1 uM by SRB method; format: functional, cell-based
LNCaP [25] = assay: Antitumor activity against human LNCAP cells at 1 uM by SRB method; format: functional, cell-based
MKN-45 [26] = assay: Antitumor activity against human MKN45 cells at 1 uM by SRB method; format: functional, cell-based
SK-MEL-28 [27] = assay: Antitumor activity against human SK-MEL-28 cells at 1 uM by SRB method; format: functional, cell-based
HeLa [28] = assay: Antitumor activity against human HeLa cells at 1 uM by SRB method; format: functional, cell-based
U-251 [29] = assay: Antitumor activity against human U251 cells at 1 uM by SRB method; format: functional, cell-based
MDA-MB-231 [30] = assay: Inhibition of DNMT-1 protein human expression in MDA-MB-231 cells after 24 hrs by Western blot analysis; format: functional, cell-based
How it was run: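 MDA-MB-231 cells were exposed to 0, 1, 1.5, 2 or 5 μM for 24 h. DNMT-1 protein was detected by Western blot, with actin as the loading control. Blots are representative of two independent cell cultures.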

[31] = as §1; format: functional, cell-based
A549 [32] = assay: Antitumor activity against human A549 cells xenografted in ip dosed nu/nu mouse assessed as inhibition of tumor weight administered three times a week for 3 weeks; format: functional, organism-based
How it was run: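 Male nu/nu mice carried subcutaneous right-flank A549 xenografts (3 × 10⁶ cells). Treatment started at about 100 mm³ with 3 or 10 mg/kg intraperitoneally, three times weekly for three weeks. Tumors were excised and weighed on day 38. Comparison was with the vehicle control group, with significance at p < 0.05 or p < 0.01.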

PC-3 [33] = assay: Antitumor activity against human PC3 cells at 1 uM by SRB method; format: functional, cell-based
UMRC2 [34] = assay: Antitumor activity against human UMRC2 cells at 1 uM by SRB method; format: functional, cell-based
HepG2 [35] = assay: Antitumor activity against human HepG2 cells at 1 uM by SRB method; format: functional, cell-based
MCF7 [36] = assay: Antitumor activity against human MCF7 cells at 1 uM by SRB method; format: functional, cell-based
MDA-MB-231 [37] = assay: Antitumor activity against human MDA-MB-231 cells at 1 uM by SRB method; format: functional, cell-based
OVCAR-3 [38] = assay: Antitumor activity against human OVCAR3 cells at 1 uM by SRB method; format: functional, cell-based
A549 [39] = assay: Antitumor activity against human A549 cells xenografted in ip dosed nu/nu mouse assessed as inhibition of tumor volume administered three times a week for 3 weeks; format: functional, organism-based; how it was run: as §2
NCI-H226 [40] = assay: Antitumor activity against human NCI-H226 cells at 1 uM by SRB method; format: functional, cell-based
A549 [41] = assay: Antitumor activity against human A549 cells xenografted in nu/nu mouse assessed as inhibition of tumor volume at 3 mg/kg, ip administered three times a week for 3 weeks; format: functional; conditions: 504 h, route intraperitoneal; how it was run: as §2
Mus musculus = assay: Toxicity in nu/nu mouse xenografted with human A549 cells assessed as change in body weight 3 to 10 mg/kg, ip administered three times a week for 3 weeks; format: organism-based; set-up: dose 3-10 mg/kg, route intraperitoneal; conditions: in vivo, 504 h
How it was run: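 Mouse body weight was monitored throughout in male nu/nu mice bearing subcutaneous A549 flank xenografts (3 × 10⁶ cells). These mice received 3 or 10 mg/kg intraperitoneally three times a week for three weeks, starting when tumors reached about 100 mm³, and were compared with vehicle controls.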

Compound: Nc1ccn([C@H]2C[C@H](O)C(CO)=C2F)c(=O)n1
Activity (HCT-116 [1]): inactive
Activity (SK-MEL-28 [2]): inactive
Activity (PC-3 [3]): inactive
Activity (MDA-MB-231 [4]): inactive
Activity (PANC-1 [5]): inactive
Activity (OVCAR-3 [6]): inactive
Activity (HepG2 [7]): inactive
Activity (LNCaP [8]): inactive
Activity (HT-29 [9]): inactive
Activity (U-251 [10]): inactive
Activity (A549 [11]): inactive
Activity (UMRC2 [12]): inactive
Activity (K562 [13]): inactive
Activity (MKN-45 [14]): inactive
Activity (MCF7 [15]): inactive
Activity (HeLa [16]): inactive
Activity (NCI-H226 [17]): inactive

Compound: Nc1ccn([C@@H]2O[C@H](CO)[C@@H](O)C2(F)F)c(=O)n1 [GEMCITABINE]
inhibition in vivo at 10 mg/kg (A549 [18]): 76.7%

IC50 (HCT-116 [1]): 190 nM
IC50 (SK-MEL-28 [2]): 1380 nM
IC50 (PC-3 [3]): 630 nM
IC50 (MDA-MB-231 [4]): 180 nM
IC50 (OVCAR-3 [6]): 800 nM
IC50 (HepG2 [7]): 790 nM
IC50 (LNCaP [8]): 2670 nM
IC50 (HT-29 [9]): 280 nM
IC50 (U-251 [10]): 830 nM
IC50 (A549 [11]): 500 nM
IC50 (K562 [13]): 820 nM
IC50 (MKN-45 [14]): 340 nM
IC50 (MCF7 [15]): 340 nM
IC50 (HeLa [16]): 1350 nM
IC50 (NCI-H226 [17]): 250 nM
Compound: Nc1ccn([C@@H]2C(F)=C(CO)[C@@H](O)[C@H]2O)c(=O)n1 [RODUCITABINE]
Activity (PANC-1 [19]): Active
Activity (K562 [20]): Active
inhibition (A549 [21]): Dose-dependent effect
Activity (HT-29 [22]): Active
Activity (HCT-116 [23]): Active
inhibition in vivo at 10 mg/kg (A549 [18]): 58.1%
Activity (A549 [24]): Active
Activity (LNCaP [25]): Active
Activity (MKN-45 [26]): Active
Activity (SK-MEL-28 [27]): Active
Activity (HeLa [28]): Active
Activity (U-251 [29]): Active
inhibition (MDA-MB-231 [30]): Dose-dependent effect
IC50 [31]: 830 nM
inhibition (A549 [32]): Dose-dependent effect
Activity (PC-3 [33]): Active
Activity (UMRC2 [34]): Active
Activity (HepG2 [35]): Active
Activity (MCF7 [36]): Active
Activity (MDA-MB-231 [37]): Active
Activity (OVCAR-3 [38]): Active
inhibition (A549 [39]): Dose-dependent effect
Activity (NCI-H226 [40]): Active
inhibition in vivo at 3 mg/kg (A549 [41]): 31.8%
Activity (Mus musculus): Non-toxic
